18 molecules from ChEMBL document CHEMBL4680124, “2-Styryl-4-aminoquinazoline derivatives as potent DNA-cleavage, p53-activation and in vivo effective anticancer agents” (Eur J Med Chem, 2020) can be followed below.

Active and inactive are the calls of the source. No cut-off for these calls is given here.

Series [1] has as its system MGC-803. Briefly: Antitumor activity against human MGC-803 cells xenografted in BALB/C nude mouse assessed as tumor growth inhibition at 10 mg/kg, ip administered every 2 days and measured 3 times per week for 16 days. Details: scale not given: the % may be the effect or the level left. In kind it is functional. The following applies: time 16 day. The method, boiled down: (§1)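 Male BALB/c nude mice, 6 weeks old, given 5×10^6 MGC-803 cells s.c. in the flank. When tumors reached about 80 mm3, mice were randomized (n = 6/group) and dosed i.p. every 2 days. Vehicle was 5% DMSO in saline. Drug solutions were 1.0 or 2.0 mg/mL (DMSO/saline). Tumor length and width plus body weight were measured three times weekly; volume = lw²/2. Mean ± SD.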
A general note: In xenograft studies the graft and the host belong to different species.

A further series deals with DU-145. Briefly: Cytotoxicity against human DU145 cells expressing mutant type p53 assessed as reduction in cell viability preincubated for 48 hrs and measured after 4 hrs by MTT assay. Format: functional, cell-based. In a few lines:
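MTT assay. Cells grown in DMEM (T24, MGC-803, A549, HL-7702), RPMI-1640 (DU145) or DMEM-F12 (PC-3), each with 10% FBS. Exposed to 1.25–20 µM in medium with 1% DMSO for 48 h, then MTT for 4 h. Formazan dissolved in DMSO and read at 570 nm. Five wells per concentration; means ± SD of independent repeats.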
Background: Tetrazolium dyes change colour on reduction, which living cells bring about.

For another series, the system named is Mus musculus. Kind of series: Toxicity against BALB/c nude mouse xenografted with human MGC-803 cells assessed as body weight at 10 mg/kg, ip administered every 2 days and measured 3 times per week for 16 days. Format: organism-based. As to conditions: in vivo, 384 h, time 16 day. The method, boiled down: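 Male BALB/c nude mice, 6 weeks old, received 5×10^6 MGC-803 cells subcutaneously in the flank. At about 80 mm3, mice were randomized (n = 6/group). They were dosed i.p. every 2 days with vehicle (5% DMSO in saline, v/v) or drug in DMSO/saline at 1.0 or 2.0 mg/mL. Body weight was recorded three times weekly; mean ± SD.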

In the next series the test system is T-24. Kind of series: Cytotoxicity against human T-24 cells […] assessed as reduction in cell viability preincubated for 48 hrs and measured after 4 hrs by MTT assay. In kind it is functional, cell-based.
The test system of a further series is L02. Kind of series: Cytotoxicity against human HL-7702 cells expressing wild type p53 assessed as reduction in cell viability preincubated for 48 hrs and measured after 4 hrs by MTT assay. Format: functional, cell-based.
The next series relates to A549. Kind of series: Cytotoxicity against human A549 cells expressing wild type p53 assessed as reduction in cell viability preincubated for 48 hrs and measured after 4 hrs by MTT assay. In kind it is functional, cell-based.
Series [2] deals with MGC-803. Briefly: Cytotoxicity against human MGC-803 cells expressing mutant type p53 assessed as reduction in cell viability preincubated for 48 hrs and measured after 4 hrs by MTT assay. Format: functional, cell-based.
A further series relates to PC-3. Kind of series: Cytotoxicity against human PC-3 cells assessed as reduction in cell viability preincubated for 48 hrs and measured after 4 hrs by MTT assay. In kind it is functional, cell-based.
Series [3] relates to MGC-803. Briefly: Antitumor activity against human MGC-803 cells xenografted in BALB/C nude mouse assessed as tumor growth inhibition at 10 mg/kg, ip administered every 2 days and measured 3 times per week. The following applies: time 2.0 day. Format: functional, organism-based. The method, boiled down:
as §1

Series [4] has as its system MGC-803. Kind of series: Induction of apoptosis in human MGC-803 cells assessed as decrease in Bcl-xL expression at 5 uM measured after 24 hrs by Western blot analysis. Format: functional, cell-based. The method, boiled down: (§2)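 MGC-803 cells (2×10^6) plated overnight, then treated for 24 h at 0.5, 1.0 or 2.5 µM (test agent) or 5.0 µM (comparator). Whole-cell lysates separated by SDS-PAGE, transferred to PVDF and probed with primary antibodies. AP-linked anti-rabbit IgG, ECL detection, β-actin loading control. Representative of three experiments.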
Background: In western blotting, separated proteins are transferred to a membrane and probed.

Series [5] deals with MGC-803. Kind of series: Induction of apoptosis in human MGC-803 cells assessed as increase in Bax expression at 5 uM measured after 24 hrs by Western blot analysis. Format: functional, cell-based. In a few lines: as §2
Series [6] relates to MGC-803. Kind of series: Induction of apoptosis in human MGC-803 cells assessed as increase in Bim expression at 5 uM measured after 24 hrs by Western blot analysis. In kind it is functional, cell-based. In a few lines:
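MGC-803 cells (2×10^6) cultured overnight, then exposed 24 h to 0.5, 1.0 or 2.5 μM, or 5.0 μM for the reference agent. Lysates were resolved by SDS-PAGE, transferred to PVDF and probed with primary antibodies. Detection used AP-linked anti-rabbit IgG and ECL. β-actin served as loading control.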

Another series relates to PLC-PRF-5. Briefly: Antitumor activity against human PLC/PRF/5 cells xenografted in mouse assessed as tumor growth inhibition at 30 mg/kg. In kind it is functional. As to conditions: read-out: TGI.
The subject of series [7] is MGC-803. Briefly: Induction of apoptosis in human MGC-803 cells assessed as decrease in Bcl-2 expression at 5 uM measured after 24 hrs by Western blot analysis. Format: functional, cell-based. In a few lines:
as §2

Series [8] deals with MGC-803. Kind of series: Induction of apoptosis in human MGC-803 cells assessed as decrease in Bak expression at 5 uM measured after 24 hrs by Western blot analysis. Format: functional, cell-based. The method, boiled down:
as §2

Broadly, the IC50 is the concentration that inhibits the measured activity by half. On to `COc1cccc2c1C(=O)c1c(O)c3c(c(O)c1C2=O)C[C@@](O)(C(=O)CO)C[C@@H]3O[C@H]1C[C@H](N)[C@@H](O)[C@H](C)O1` [EPIRUBICIN], for which the Activity in the series with MGC-803 [1] was 67.2%; in the series with Mus musculus, “Non-Toxic”. Further, the IC50 with DU-145 stood at 2.01 µM; with T-24, 1.12 µM; with L02, 2.1 µM; in the series with A549, 0.82 µM; with MGC-803 [2], 1.2 µM; in the series on PC-3, 2.31 µM. In addition, the result with MGC-803 [3] was Active.

Regarding `COc1ccc(/C=C/c2nc(NCCCN(C)C)c3ccccc3n2)cc1`, the result with MGC-803 [4], in the series on MGC-803 [5], in the series on MGC-803 [6], in the series with MGC-803 [7] and in the series with MGC-803 [8] was inactive. Further, the inhibition in vivo at 30 mg/kg in the series on PLC-PRF-5 was found to be 60%. For the same molecule, the IC50 in the series with DU-145 is 15.3 µM; in the series with T-24, 20.3 µM; in the series with L02, 25.3 µM; in the series on A549, 24.8 µM; in the series on MGC-803 [2], 18.3 µM; with PC-3, 16.3 µM.

Regarding `COc1ccc(/C=C/c2nc(NCCN3CCOCC3)c3cc(Cl)ccc3n2)cc1OC`, the IC50 with DU-145 is greater than 100 µM; in the series on T-24 it was 91.8 µM; with L02 it was greater than 100 µM; in the series on A549, greater than 100 µM; in the series with MGC-803 [2], greater than 100 µM; in the series on PC-3, greater than 100 µM.

`CCN(CC)CCNc1nc(/C=C/c2ccc3c(c2)OCO3)nc2ccccc12`: the IC50 was found to be 16.3 µM in the series on DU-145; 8.68 µM in the series on T-24; 20.7 µM in the series on L02; 46.9 µM with A549; 9.88 µM in the series with MGC-803 [2]; 33.9 µM in the series with PC-3.

Consider `COc1ccc(/C=C/c2nc(NCCN(C(C)C)C(C)C)c3cc(Cl)ccc3n2)cc1OC`, for which the IC50 with DU-145 is greater than 100 µM; in the series with T-24 it was 14.8 µM; in the series with L02 it was greater than 100 µM; in the series with A549, greater than 100 µM; in the series on MGC-803 [2], 15.6 µM; in the series with PC-3 it was greater than 100 µM.

With `NCCCCNc1nc(/C=C/c2ccc3c(c2)OCO3)nc2ccc(Cl)cc12`, the IC50 was 50.3 µM with DU-145; 5.65 µM in the series on T-24; greater than 100 µM with L02; 9.82 µM in the series with A549; 10.3 µM with MGC-803 [2]; greater than 100 µM in the series on PC-3.

As for `CC(C)N(CCNc1nc(/C=C/c2ccc([N+](=O)[O-])cc2)nc2ccc(Cl)cc12)C(C)C`, the IC50 in the series on DU-145 is greater than 100 µM; in the series with T-24, 56.6 µM; with L02, greater than 100 µM; in the series with A549 it was greater than 100 µM; with MGC-803 [2], 17.3 µM; with PC-3 it was greater than 100 µM.

In the case of `CN(C)CCNc1nc(/C=C/c2ccc3c(c2)OCO3)nc2ccc(Cl)cc12`, the IC50 was greater than 100 µM in the series with DU-145; 9.61 µM with T-24; greater than 100 µM in the series on L02; greater than 100 µM in the series with A549; 9.46 µM in the series with MGC-803 [2]; greater than 100 µM in the series with PC-3.

Consider `O=[N+]([O-])c1ccc(/C=C/c2nc(NCCN3CCOCC3)c3cc(Cl)ccc3n2)cc1`, for which the IC50 in the series on DU-145, with T-24, in the series with L02, with A549, in the series with MGC-803 [2] and in the series with PC-3 was greater than 100 µM each time.

For the molecule `COc1ccc(/C=C/c2nc(NCCCCN)c3cc(Cl)ccc3n2)cc1OC`, the IC50 is 20 µM in the series with DU-145; 7.82 µM in the series with T-24; greater than 100 µM in the series with L02; 50.5 µM in the series with A549; 14.1 µM in the series with MGC-803 [2]; greater than 100 µM in the series with PC-3.

As for `COc1ccc(/C=C/c2nc(NCCN3CCOCC3)c3ccccc3n2)cc1OC`, the half-inhibitory concentration (IC50) in the series on DU-145, with T-24, in the series with L02, with A549, in the series with MGC-803 [2] and in the series with PC-3 was greater than 100 µM throughout.

Turning to `CCN(CC)CCCNc1nc(/C=C/c2ccc(OC)c(OC)c2)nc2ccc(Cl)cc12`, the half-maximal inhibitory concentration (IC50) was 5.35 µM with DU-145; 3.51 µM with T-24; 5.17 µM with L02; greater than 100 µM with A549; 8.42 µM with MGC-803 [2]; 6.25 µM in the series on PC-3.

Regarding `Clc1ccc2nc(/C=C/c3ccc4c(c3)OCO4)nc(NCCN3CCCCC3)c2c1`, the IC50 with DU-145 is greater than 100 µM; in the series on T-24, 9.22 µM; with L02, greater than 100 µM; in the series on A549 it was greater than 100 µM; in the series with MGC-803 [2], 14.7 µM; in the series with PC-3, greater than 100 µM.

Turning to `CN(C)CCNc1nc(/C=C/c2ccc3c(c2)OCO3)nc2ccccc12`, the IC50 is greater than 100 µM with DU-145; 66.4 µM in the series on T-24; 57.8 µM in the series with L02; greater than 100 µM in the series on A549; greater than 100 µM in the series with MGC-803 [2]; greater than 100 µM in the series with PC-3.

On to `CC(C)N(CCNc1nc(/C=C/c2ccc3c(c2)OCO3)nc2ccccc12)C(C)C`, for which the IC50 with DU-145 was greater than 100 µM; in the series with T-24, 17.5 µM; in the series on L02 it was 21.2 µM; in the series on A549, greater than 100 µM; in the series with MGC-803 [2] it was 11.3 µM; with PC-3, greater than 100 µM.

As to `COc1ccc(/C=C/c2nc(NCCN(C)C)c3cc(Cl)ccc3n2)cc1OC`, the IC50 worked out at 17.9 µM in the series on DU-145; 12.1 µM in the series on T-24; 80.5 µM with L02; 21.3 µM in the series on A549; 11.8 µM in the series with MGC-803 [2]; 23.6 µM in the series with PC-3.

Turning to `NCCCCNc1nc(/C=C/c2ccc3c(c2)OCO3)nc2ccccc12`, the IC50 in the series with DU-145 is greater than 100 µM; in the series with T-24, 41.2 µM; in the series on L02, greater than 100 µM; in the series with A549 it was greater than 100 µM; in the series on MGC-803 [2] it was 24.6 µM; with PC-3, greater than 100 µM.

With `CCN(CC)CCCNc1nc(/C=C/c2ccc([N+](=O)[O-])cc2)nc2ccccc12`, the IC50 in the series with DU-145 is 12.3 µM; in the series with T-24, 5.42 µM; in the series with L02, 5.3 µM; in the series with A549 it was greater than 100 µM; in the series with MGC-803 [2], 8.25 µM; in the series on PC-3, 15.4 µM.
